The text below walks through data of paper PMC9285861 (Biomacromolecules, 2019).

Where two headings read alike, the source gives them in different places. Some results are limits rather than exact numbers.

One data set can be described thus: Reverse phase HPLC. The data set is classed as physicochemical. The following applies: Figure S2.
The nature of a further data set: Thioflavin T. The data set is classed as physicochemical. The following applies: 50 μM Aβ, 100 μM ThT, 37 °C, without plasma proteins, Ex/Em 440/485 nm, triplicate.
For a further data set, the system named is monocytes. Put plainly: Blood cell association of ThT-labeled Aβ by flow cytometry, monocytes. The data set is classed as cell-based, human. The following applies: 1 h, triplicate. A digest of the protocol: (§1)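 Heparinised whole blood, or blood washed five times in PBS (950g, 10 min) and resuspended in serum-free RPMI 1640, given ThT-labeled test peptide oligomers or fibrils at 5, 10, 15 μM, 1 h at 4 and 37 °C, triplicate. RBCs lysed; antibody staining 1 h on ice; 1% formaldehyde fixation; flow cytometry with populations gated by CD3, CD14, CD56, CD19, Lin1/HLA-DR, SSC-A.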
In general terms: A flow cytometer gives signals particle by particle.

The subject of a further data set is dendritic cells (DCs). As to the kind of experiment: Blood cell association of ThT-labeled Aβ by flow cytometry, dendritic cells. The data set is classed as cell-based, human. The following applies: 1 h. The procedure, abridged:
as §1

A further data set deals with granulocytes. As to the kind of experiment: Blood cell association of ThT-labeled Aβ by flow cytometry, granulocytes. The data set is classed as cell-based, human. The following applies: 1 h. A digest of the protocol: as §1
The test system of another data set is NK cells. Put plainly: Blood cell association of ThT-labeled Aβ by flow cytometry, NK cells. The data set is classed as cell-based, human. The following applies: especially with plasma proteins, 1 h. The procedure, abridged: as §1
Another data set deals with B cells. Put plainly: Blood cell association of ThT-labeled Aβ by flow cytometry, B cells. The following applies: 1 h. The data set is classed as cell-based, human. The procedure, abridged:
as §1

Data set [1] relates to Human monocytic THP-1 cells. Put plainly: LSPR immunoassay of cytokine secretion, THP-1 cells. The data set is classed as cell-based. The following applies: 37 °C, 2 h incubation, 5, 10, 15 μM, LSPR read-out.
Data set [2] relates to human immune cell lines (T cells, B cells, or THP-1 cells). Put plainly: LSPR immunoassay of cytokine secretion, immune cell lines. The data set is classed as cell-based. The following applies: for effect of plasma proteins on immune responses (cytokine secretion): 37 °C, human plasma versus RPMI-1640 medium, all three types of immune cells. The procedure, abridged:
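Jurkat T (RPMI-1640, 200 μg/mL […], 10% FBS), EBV-transformed B lymphoblasts and THP-1 (50 μM mercaptoethanol) cells at 1 × 10^6 cells/mL in human plasma proteins or RPMI-1640 took test peptide oligomers or fibrils, 5, 10, 15 μM final, 2 h at 4 and 37 °C. TNF and IL-6 in medium measured on antibody–gold nanorod LSPR chips via calibration curves; triplicate.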

Data set [3] deals with SH-SY5Y neuroblastoma cells. The following applies: 20 μM Aβ, 15 h, triplicate, ± SD.
The subject of the next data set is SH-SY5Y neuronal cells. The following applies: 20 μM Aβ, 2 h.
The test system of the next data set is T cells. As to the kind of experiment: Blood cell association of ThT-labeled Aβ by flow cytometry, T cells. The data set is classed as cell-based, human. The following applies: 1 h. A digest of the protocol: as §1
[4] abbreviates: 5 μM, with plasma proteins, triplicate ± SD.
[5] abbreviates: 5 μM, without plasma proteins, triplicate ± SD.
The mark [6] stands for this setting: 10 μM, with plasma proteins, triplicate ± SD.
[7] abbreviates: 10 μM, without plasma proteins, triplicate ± SD.
Where [8] appears, read: 15 μM, with plasma proteins, triplicate ± SD.
The mark [9] stands for this setting: 15 μM, without plasma proteins, triplicate ± SD.

Turning to “AIAEGDSHVLKEGAY-MEIFDVQGHVFGGKIFRVVDLGSHNVA [AβO]”, the “hydrophobicity by RP-HPLC” value in the data set “Reverse phase HPLC” is recorded as “slightly hydrophobic”. The “time to saturation phase of ThT fibrillization kinetics” value in “Thioflavin T” is given as ~ 60 h. The association with monocytes in the data set with monocytes (all concentrations (5, 10, 15 μM), all conditions) was 90–100%. Further, the “association with DCs” value is on record as 78–85% in the data set on dendritic cells (DCs) (in the absence of plasma proteins, range over 5-15 μM) and 69–93% in the data set with dendritic cells (DCs) (whole blood cells (with plasma proteins), range over 5-15 μM). In addition, the association with granulocytes with granulocytes (with and without plasma proteins (no considerable difference)) is 80–90%. In the data set with NK cells, the “association with NK cells” value is “very low association”. For the same substance, in the data set with B cells (3 concentrations (5, 10, 15 μM)), the “change of association with B cells from whole blood to washed cells” value was “slightly decreased”. For the same substance, in data set [1], the “pro-inflammatory cytokine secretion (TNF, IL-6) of THP-1 cells” value was “prominent pro-inflammatory cytokine secretion”. Moreover, the “effect of plasma proteins on immune responses (cytokine secretion)” value in [2] is on record as “mostly promoted”. In addition, the “expression of cytokines IL-6 and TNF by immune cells” value in [2] (2 h incubation, LSPR sensor) is recorded as “significant expression”. Besides, the entries for the “cytotoxicity (PI-positive cells)” value in [3] (with plasma proteins) and in data set [3] (without plasma proteins) were 30 ± 2% and 39 ± 2.6%, respectively. Also, the “cell membrane damage by HIM” value in the data set with SH-SY5Y neuronal cells (with plasma proteins) was “damage was reduced”; in the data set with SH-SY5Y neuronal cells (without plasma proteins), “significant damage including membrane deformation and blebbing”.
Regarding “AIAEGDSHVLKEGAY-MEIFDVQGHVFGGKIFRVVDLGSHNVA [Aβf]”, in the data set “Reverse phase HPLC”, the “hydrophobicity by RP-HPLC” value is listed as “varying hydrophobicity”. In addition, the association with monocytes in the data set with monocytes (high concentrations) is on record as 60–80%; in the data set on monocytes (low concentrations), 20–40%. Further, the “association with T cells” value is on record as 5.2 ± 0.1% in the data set on T cells (5 μM, without plasma proteins (washed blood), triplicate ± SD); 38.2 ± 3.2% in the data set with T cells (10 μM, without plasma proteins (washed blood), triplicate ± SD); 51.8 ± 1.5% in the data set with T cells (15 μM, without plasma proteins (washed blood), triplicate ± SD); less than 10% in the data set with T cells (with plasma proteins (whole blood)). Besides, the “association with DCs” value came out at 11.1 ± 3.7% in the data set on dendritic cells (DCs) (setting [4]); 38.2 ± 3.3% in the data set with dendritic cells (DCs) (setting [5]); 35 ± 0.7% in the data set with dendritic cells (DCs) (setting [6]); 69.2 ± 3.1% in the data set with dendritic cells (DCs) (setting [7]); 56.5 ± 13% with dendritic cells (DCs) (setting [8]); 71.2 ± 6.4% with dendritic cells (DCs) (setting [9]). Besides, the association with granulocytes was 7.0 ± 2.9% in the data set on granulocytes (setting [4]); 11.7 ± 0.4% in the data set with granulocytes (setting [5]); 21.6 ± 1.2% with granulocytes (setting [6]); 38.5 ± 5.4% with granulocytes (setting [7]); 35.7 ± 2.6% in the data set on granulocytes (setting [8]); 51.8 ± 3.1% with granulocytes (setting [9]). In the data set on NK cells, the “association with NK cells” value is “no association”. The “association with B cells” value was 36.6 ± 6.0% with B cells (10 μM, whole blood as the sentence is printed, triplicate ± SD); 57.1 ± 0.9% in the data set with B cells (15 μM, whole blood as the sentence is printed, triplicate ± SD); “below 5%” with B cells (3 concentrations (5, 10, 15 μM), washed cells as the sentence is printed). In [2], the “effect of plasma proteins on immune responses (cytokine secretion)” value is on record as “overall suppressed immune responses”. The entries for the “cytotoxicity (PI-positive cells)” value in data set [3] (with plasma proteins) and in [3] (without plasma proteins) were “not affected by plasma proteins” and 13%, respectively. The “cell membrane damage by HIM” value in the data set with SH-SY5Y neuronal cells (with plasma proteins) and with SH-SY5Y neuronal cells (without plasma proteins) was “no damage was evident” each time.
Consider “AIAEGDSHVLKEGAY-MEIFDVQGHVFGGKIFRVVDLGSHNVA [Aβm, reference compound]”, for which, in “Thioflavin T”, the “time to saturation phase of ThT fibrillization kinetics” value is reported as ~ 60 h.
